Pf Dd2 growth: blocks growth of Plasmodium falciparum Dd2 parasites; AID 1159554; activity change, % at 10 µM; P. falciparum Dd2 growth, SYBR Green, 72 h; active compounds read low; actives 2.3% (n = 94,000); in the data active = activity change below about -80%
IDH1 R132H inh: IDH1 R132H (human) inhibition | O75874 | IDH1 R132H reductase, diaphorase/resazurin fluorescence, 60 min | inhibition, % at 10 µM | actives 0.18% (n = 70,000) | AID 624101; in the data active = inhibition above about 34%;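 note: 0% = DMSO and 100% = no enzyme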
Target sequence (O75874 whole entry R132H): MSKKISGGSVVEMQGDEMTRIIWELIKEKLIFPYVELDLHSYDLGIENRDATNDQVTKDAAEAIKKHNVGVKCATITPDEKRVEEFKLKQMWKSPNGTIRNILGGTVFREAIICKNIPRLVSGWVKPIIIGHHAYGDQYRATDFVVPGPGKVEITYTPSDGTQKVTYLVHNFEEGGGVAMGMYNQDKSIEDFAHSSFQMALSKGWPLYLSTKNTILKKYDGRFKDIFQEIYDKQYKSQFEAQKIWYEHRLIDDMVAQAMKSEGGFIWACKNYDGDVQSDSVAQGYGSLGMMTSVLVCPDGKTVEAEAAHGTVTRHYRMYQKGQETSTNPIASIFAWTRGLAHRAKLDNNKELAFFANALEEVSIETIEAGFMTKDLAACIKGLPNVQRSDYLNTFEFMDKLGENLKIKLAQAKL
GASC1 inh: KDM4C (human) demethylase inhibition; GST-KDM4C 2-372, H3K9me3 peptide, LANCE TR-FRET; inhibition, % at 12.5 µM; actives 0.15% (n = 96,000);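 active = mean replicate inhibition above about 25%, with at least 55% of replicates also reaching it, limit read from the data, passing the limit was not always enough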
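Compound: one test concentration per compound; Material: GST-GASC-1 enzyme fragment 2-372; Amount: GASC-1 enzyme at 10 nM final in reaction; Also added: H3K9me3 peptide substrate, Fe(II), 2-oxoglutarate; Technique: LANCE TR-FRET; Times: 30 min demethylation and 1 h detection at room temperature.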
Active calls of the source: *. Only a selection was taken, and hits are over-represented in it overall.

Results for O=C(Cc1ccncc1)N1CC[C@@H]2[C@@H](CO)Nc3ccc(-c4cccc(F)c4)cc3[C@@H]21 ?
Pf Dd2 growth: -92*; GASC1 inh: 1

How did COc1cccc(C#Cc2cnc3c(c2)C(=O)N([C@@H](C)CO)C[C@H](C)[C@@H](CN(C)C(=O)C2CCCCC2)O3)c1 do in these assays?
Pf Dd2 growth: -86*; GASC1 inh: -2

What do the screens show for `CCCN(C)C[C@H]1Oc2ncc(C#CCC(C)C)cc2C(=O)N([C@H](C)CO)C[C@@H]1C`?
Pf Dd2 growth: -36; IDH1 R132H inh: -1; GASC1 inh: -1

Results for COc1ccc(S(=O)(=O)Nc2ccc3c(c2)C(=O)N([C@H](C)CO)C[C@@H](C)[C@@H](CN(C)C(=O)NC2CCCCC2)OCCCC[C@@H](C)O3)cc1 ?
Pf Dd2 growth: -86*; GASC1 inh: -1

What do the screens show for `COc1ccc(-c2ccc([C@H]3[C@@H](CO)N4CCCCN(C(=O)c5ccc(F)cc5)C[C@@H]34)cc2)cc1`?
Pf Dd2 growth: -23; GASC1 inh: -1

Results for C[C@H](CO)N1C[C@H](C)[C@@H](CN(C)C(=O)c2cccc(F)c2)Oc2ncc(/C=C/c3ccccc3)cc2C1=O ?
Pf Dd2 growth: inconclusive; IDH1 R132H inh: 0; GASC1 inh: -5

What do the screens show for `COc1ccc2c3c([nH]c2c1)[C@@H](CO)N(C(=O)Cc1ccccc1)CC31CCN(C(=O)Cc2ccccc2)CC1`?
Pf Dd2 growth: -87*; GASC1 inh: 0

Results for C[C@H](CO)N1C[C@H](C)[C@H](CN(C)Cc2ccc(C(F)(F)F)cc2)Oc2c(NC(=O)c3nc4ccccc4s3)cccc2C1=O ?
Pf Dd2 growth: -87*; IDH1 R132H inh: -4; GASC1 inh: -1

How did COc1ccc(S(=O)(=O)Nc2cccc3c2O[C@H](CN(C)Cc2ccc(C(=O)Nc4ccccc4N)cc2)[C@H](C)CN([C@@H](C)CO)C3=O)cc1 do in these assays?
Pf Dd2 growth: -86*; IDH1 R132H inh: 0; GASC1 inh: -1

What do the screens show for `COc1ccc(S(=O)(=O)Nc2ccc3c(c2)C(=O)N([C@@H](C)CO)C[C@H](C)[C@H](CN(C)S(=O)(=O)c2ccc(Cl)cc2)OCCCC[C@H](C)O3)cc1`?
Pf Dd2 growth: -73; IDH1 R132H inh: 0; GASC1 inh: 0

What do the screens show for `Cc1noc(C)c1NC(=O)N(C)C[C@H]1Oc2ccc(NS(=O)(=O)c3cccs3)cc2C(=O)N([C@H](C)CO)C[C@H]1C`?
Pf Dd2 growth: 13; IDH1 R132H inh: -2; GASC1 inh: -1

How did C(=C\c1ccc(C2[C@@H]3CN(Cc4cccnc4)C[C@H]2N3)cc1)/c1ccccc1 (stereo not given in full) do in these assays?
Pf Dd2 growth: -90*; GASC1 inh: 3

Results for C[C@H]1CN([C@@H](C)CO)C(=O)c2cc(NC(=O)CCCCCC(=O)Nc3ccccc3N)ccc2O[C@H]1CN(C)Cc1ccc(Cl)c(Cl)c1 ?
Pf Dd2 growth: -17; IDH1 R132H inh: 0; GASC1 inh: -1

Results for COc1ccc(S(=O)(=O)N[C@H]2CC[C@@H](CCn3cc(-c4ccccc4F)nn3)O[C@@H]2CO)cc1 ?
Pf Dd2 growth: -43; IDH1 R132H inh: -1; GASC1 inh: -2

What do the screens show for `O=C(c1cccc(F)c1)N1CC[C@@H]2[C@@H](CO)Nc3ccc(C#Cc4ccc(F)cc4)cc3[C@@H]21`?
Pf Dd2 growth: -7

What do the screens show for `C[C@@H]1CN([C@H](C)CO)C(=O)Cc2cc(NC(=O)Nc3ccccc3)ccc2O[C@@H]1CN(C)Cc1ccc(C(=O)Nc2ccccc2N)cc1`?
GASC1 inh: -3

What do the screens show for `C[C@@H]1CN([C@@H](C)CO)C(=O)c2c(c3ccccc3n2C)-c2ccccc2CO[C@H]1CN(C)C(=O)Cc1ccccc1`?
Pf Dd2 growth: -86*; GASC1 inh: -2

What do the screens show for `Cc1cccc(-c2ccc(C3[C@@H]4CN(Cc5cccc(F)c5)C[C@H]3N4)cc2)c1` (stereo not given in full)?
Pf Dd2 growth: 15; GASC1 inh: 1

Results for O=C(C[C@@H]1CC[C@@H](NC(=O)Nc2cc(F)ccc2F)[C@@H](CO)O1)Nc1ccc(-c2ccccc2)cc1 ?
Pf Dd2 growth: -26; IDH1 R132H inh: 0; GASC1 inh: -2

Results for C[C@H]1CCCCO[C@@H](CN(C)Cc2ccc(C(F)(F)F)cc2)[C@@H](C)CN([C@@H](C)CO)C(=O)c2cc(NC(=O)CCC(F)(F)F)ccc2O1 ?
Pf Dd2 growth: -45; IDH1 R132H inh: 0; GASC1 inh: 1

Results for O=C(C[C@@H]1CC[C@H]2[C@@H](COC[C@H](O)CN2C(=O)C2CC2)O1)NCc1ccccc1Cl ?
Pf Dd2 growth: -10; GASC1 inh: -1

What do the screens show for `C[C@@H]1CN([C@@H](C)CO)C(=O)c2cc(-c3ccccc3F)cnc2O[C@H]1CN(C)Cc1ccccc1`?
Pf Dd2 growth: -28; IDH1 R132H inh: -1; GASC1 inh: -1

Results for C[C@@H]1CN([C@H](C)CO)C(=O)c2cc(C#Cc3ccccc3)cnc2O[C@H]1CN(C)C(=O)c1ccccc1F ?
Pf Dd2 growth: -60; GASC1 inh: 1

Results for C[C@H]1CCCCO[C@H](CN(C)S(=O)(=O)c2ccc(F)cc2)[C@@H](C)CN([C@@H](C)CO)C(=O)c2cc(NC(=O)Cc3ccccc3)ccc2O1 ?
Pf Dd2 growth: -89*; IDH1 R132H inh: 10; GASC1 inh: -2

What do the screens show for `C[C@H](CO)N1C[C@H](C)[C@H](CN(C)Cc2ccc(C(=O)Nc3ccccc3N)cc2)Oc2ccc(NC(=O)Nc3ccc4c(c3)OCO4)cc2C1=O`?
Pf Dd2 growth: -69; IDH1 R132H inh: 0; GASC1 inh: -2

What do the screens show for `Cc1noc(C)c1NC(=O)N(C)C[C@@H]1Oc2ccc(NS(=O)(=O)c3cn(C)cn3)cc2CC(=O)N([C@H](C)CO)C[C@H]1C`?
Pf Dd2 growth: -83*; IDH1 R132H inh: 1; GASC1 inh: 14

How did COc1ccc(C#Cc2cnc3c(c2)C(=O)N([C@H](C)CO)C[C@H](C)[C@H](CN(C)C)O3)cc1OC do in these assays?
Pf Dd2 growth: -36; IDH1 R132H inh: -1; GASC1 inh: 29*

What do the screens show for `C[C@@H]1CCCCO[C@@H](CN(C)Cc2ccc3c(c2)OCO3)[C@@H](C)CN([C@@H](C)CO)C(=O)c2cc(NC(=O)Cc3ccccc3)ccc2O1`?
Pf Dd2 growth: -55; IDH1 R132H inh: 1; GASC1 inh: 1

What do the screens show for `C[C@@H]1CN([C@@H](C)CO)C(=O)c2cccc(NC(=O)Nc3ccc4c(c3)OCO4)c2O[C@@H]1CN(C)Cc1ccc(C(=O)O)cc1`?
Pf Dd2 growth: 10; GASC1 inh: 0

How did CCCC#Cc1cnc2c(c1)C(=O)N([C@@H](C)CO)C[C@H](C)[C@@H](CN(C)C(=O)C1CCOCC1)O2 do in these assays?
Pf Dd2 growth: 12; GASC1 inh: 0

How did COc1ccc(C#Cc2ccc3c(c2)O[C@H](CN(C)C(=O)CN2CCOCC2)[C@@H](C)CN([C@@H](C)CO)S3(=O)=O)cc1 do in these assays?
Pf Dd2 growth: -29; IDH1 R132H inh: 0; GASC1 inh: -3

Results for COC(=O)[C@@H]1N[C@@H]2c3ccc(C4=CCCCC4)c(=O)n3C[C@@H]2[C@H]1CO ?
Pf Dd2 growth: -3; GASC1 inh: -1

Results for C[C@H](CO)N1C[C@H](C)[C@H](CN(C)C(=O)C2CCCCC2)OCCCC[C@H](C)Oc2ccc(NC(=O)Nc3ccc(C(F)(F)F)cc3)cc2C1=O ?
Pf Dd2 growth: -24; GASC1 inh: 1

What do the screens show for `COc1ccc(S(=O)(=O)N(C)C[C@H]2OCCCC[C@H](C)Oc3ccc(NS(=O)(=O)c4ccc(Cl)cc4)cc3C(=O)N([C@@H](C)CO)C[C@H]2C)cc1`?
Pf Dd2 growth: -88*; GASC1 inh: -2

Source: PubChem BioAssay
